Experiment [1] concerns the target Signal transducer and activator of transcription 3 (Homo sapiens) (UniProt P40763). Briefly: Inhibition of STAT3C-mediated transcription in human Hs578T cells at 1 uM after 24 hrs by luciferase reporter gene assay. Format: cell-based. Conditions: Hs-578T. In a few lines:
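HS578T cells co-transfected with a constitutively active STAT3 (STAT3C) expression vector and the APRE-Luc reporter. Treated at 1 μM for 24 h, with JAK2 inhibitor AZD1480 for comparison. Luciferase measured; mean ± SD of triplicates.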
On the technique in general: In a reporter assay the amount or activity of a reporter protein is the signal.

The target is the same in experiment [2]. The experiment can be described thus: Inhibition of STAT3 in human Hs578T cells assessed as reduction of IL-6 induced transactivation incubated for 1 hr prior to IL-6 challenge measured after 2 hrs by luciferase reporter gene assay. Format: cell-based. Conditions: Hs-578T. An outline of the steps:
(§1)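 Cells transfected with the APRE-Luc STAT3-responsive reporter. Pretreated 1 h with increasing concentrations, then given 5 ng/mL IL-6: 2 h for HS578T, 16 h for MCF7. Luciferase read afterwards; relative activity as mean ± SD of triplicates.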

For experiment [3] the target is unchanged. Briefly: Inhibition of STAT3 in human MCF7 cells assessed as reduction of IL-6 induced transactivation incubated for 1 hr prior to IL-6 challenge measured after 16 hrs by luciferase reporter gene assay. The class given is cell-based. An outline of the steps: as §1
Experiment [4] has the same target. Briefly: Inhibition of STAT3 in human Hs578T cells assessed as reduction of IL-6 induced STAT3 phosphorylation at Y705 incubated for 2 hrs prior to IL-6 challenge measured after 30 mins by Western blotting analysis. The class given is cell-based. Conditions: Hs-578T. In a few lines:
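Cells pretreated with compound for 2 h, then stimulated with IL-6 at 5 ng/mL for 30 min. Lysates immunoblotted for phospho-STAT3 (Y705), with β-actin as loading control.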
On the technique in general: In western blotting, separated proteins are transferred to a membrane and probed.

For experiment [5] the target is unchanged. Briefly: Inhibition of STAT3 in human SUM149PT cells assessed as reduction of IL-6 induced STAT3 phosphorylation at Y705 incubated for 2 hrs prior to IL-6 challenge measured after 30 mins by Western blotting analysis. Format: cell-based.
The subject of the next experiment is SUM1315MO2. Briefly: Cytotoxicity against human SUM1315MO2 cells after 72 hrs by MTT assay. Format: functional, cell-based. In a few lines: (§2)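 Cells exposed to increasing concentrations for about 72 h, and viability read by MTT. EC50 fitted with CompuSyn. Two independent experiments, each in triplicate, mean ± SEM. Compound stocks 10 mM in DMSO.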
(In general: Formazan colour is commonly taken as a measure of viable cells.)

Another experiment deals with SUM149PT. The experiment can be described thus: Cytotoxicity against human SUM149PT cells after 72 hrs by MTT assay. Format: functional, cell-based. In a few lines: as §2
A further experiment deals with MDA-MB-453. Briefly: Cytotoxicity against human MDA-MB-453 cells after 72 hrs by MTT assay. Format: functional, cell-based. An outline of the steps: as §2
A further experiment relates to MDA-MB-231. Briefly: Cytotoxicity against human MDA-MB-231 cells after 72 hrs by MTT assay. The class given is functional, cell-based. An outline of the steps:
as §2

The next experiment relates to Hs-578T. Briefly: Cytotoxicity against human Hs578T cells after 72 hrs by MTT assay. The class given is functional, cell-based. An outline of the steps:
as §2

For another experiment, the system named is MDA-MB-436. Briefly: Cytotoxicity against human MDA-MB-436 cells after 72 hrs by MTT assay. Format: functional, cell-based. In a few lines: as §2
For the next experiment, the system named is BT-549. Briefly: Cytotoxicity against human BT549 cells after 72 hrs by MTT assay. The class given is functional, cell-based. In a few lines: as §2
Another experiment deals with MDA-MB-468. Briefly: Cytotoxicity against human MDA-MB-468 cells after 72 hrs by MTT assay. Format: functional, cell-based. An outline of the steps:
as §2

Another experiment relates to HCC1937. Briefly: Cytotoxicity against human HCC1937 cells after 72 hrs by MTT assay. Format: functional, cell-based. In a few lines: as §2
In a further experiment the test system is A-431. The experiment can be described thus: Cytotoxicity against human A431 cells after 72 hrs by MTT assay. The class given is functional. The conditions noted are these: A-431, 72 h. An outline of the steps: as §2
For another experiment, the system named is A549. The experiment can be described thus: Cytotoxicity against human A549 cells after 72 hrs by MTT assay. The class given is functional. The conditions noted are these: A549, 72 h. An outline of the steps:
as §2

Experiment [6] in a line: Cytotoxicity against human PC3 cells after 72 hrs by MTT assay. Format: functional. Conditions: PC-3, 72 h. An outline of the steps: as §2
The target of experiment [7] is Signal transducer and activator of transcription 3 (Homo sapiens) (UniProt P40763). Briefly: Inhibition of STAT3 in human Hs578T cells assessed as reduction of STAT3 phosphorylation at Y705 after 24 hrs by Western blotting analysis. The class given is cell-based. Conditions: Hs-578T. An outline of the steps: (§3)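 HS578T and SUM149PT cells given increasing concentrations for 24 h. Lysates immunoblotted with the indicated antibodies, β-actin as loading control.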
Chain of Signal transducer and activator of transcription 3 (Homo sapiens) (P40763 whole entry): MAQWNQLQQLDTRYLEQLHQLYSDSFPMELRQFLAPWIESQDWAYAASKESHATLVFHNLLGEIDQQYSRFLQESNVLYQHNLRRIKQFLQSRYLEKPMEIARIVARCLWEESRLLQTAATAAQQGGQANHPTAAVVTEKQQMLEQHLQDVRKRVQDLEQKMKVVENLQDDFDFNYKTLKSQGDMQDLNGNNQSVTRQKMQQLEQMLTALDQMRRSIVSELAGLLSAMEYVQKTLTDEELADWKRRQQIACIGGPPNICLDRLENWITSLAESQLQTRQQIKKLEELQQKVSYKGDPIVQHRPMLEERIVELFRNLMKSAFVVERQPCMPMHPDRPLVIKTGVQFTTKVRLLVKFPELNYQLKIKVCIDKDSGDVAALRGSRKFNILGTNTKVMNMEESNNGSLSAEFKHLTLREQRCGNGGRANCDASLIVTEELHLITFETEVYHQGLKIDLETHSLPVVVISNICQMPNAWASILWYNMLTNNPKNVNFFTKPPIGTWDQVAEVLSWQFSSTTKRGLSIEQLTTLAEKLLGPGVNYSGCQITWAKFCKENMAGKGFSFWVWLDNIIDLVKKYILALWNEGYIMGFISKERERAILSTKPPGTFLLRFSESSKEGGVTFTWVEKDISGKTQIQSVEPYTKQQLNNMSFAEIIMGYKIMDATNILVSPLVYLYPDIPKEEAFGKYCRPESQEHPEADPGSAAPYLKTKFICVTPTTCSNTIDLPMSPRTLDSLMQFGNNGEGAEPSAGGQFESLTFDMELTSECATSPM

Experiment [8] has the same target. Briefly: Inhibition of STAT3 in human SUM149PT cells assessed as reduction of STAT3 phosphorylation at Y705 after 24 hrs by Western blotting analysis. Format: cell-based. An outline of the steps:
as §3

The target is the same in experiment [9]. The experiment can be described thus: Inhibition of STAT3 in human Hs578T cells assessed as reduction of cyclin D1 level at 0.3 to 3 uM after 24 hrs by Western blotting analysis. The class given is cell-based. The conditions noted are these: Hs-578T. In a few lines: as §3
The target is the same in experiment [10]. The experiment can be described thus: Inhibition of STAT3 in human SUM149PT cells assessed as reduction of cyclin D1 level at 0.3 to 3 uM after 24 hrs by Western blotting analysis. The class given is cell-based. An outline of the steps: as §3

Calls of active or inactive are those of the source. No cut-off for these calls is given here.

Turning to `Cc1c(OS(=O)(=O)c2cccc3c(N(C)C)cccc23)ccc2c1[nH]c1cc(O)ccc12`, the inhibition entry in experiment [1], in experiment [3], in experiment [9] and in experiment [10] was “Active” each time. Moreover, the inhibition entry in experiment [2], in experiment [4], in experiment [5], in experiment [7] and in [8] was “Dose-dependent effect” throughout. Further, the outcome with SUM1315MO2, with SUM149PT, in the experiment on MDA-MB-453, in the experiment with MDA-MB-231, in the experiment with Hs-578T and in the experiment on MDA-MB-436 was Active. The result with BT-549, with MDA-MB-468 and in the experiment with HCC1937 was Active. The results for the concentration for 50% growth inhibition (GI50) (with A-431; in the experiment on A549; in [6]) were 160 nM, 2500 nM and 3000 nM, respectively.
